# Data as given in ChEMBL document CHEMBL3526054, “Substituted imidazole of 5-fluoro-2-[4-[(2-phenyl-1H-imidazol-5-yl)methyl]-1-piperazinyl]pyrimidine Inactivates cytochrome P450 2D6 by protein adduction” (Drug Metab Dispos, 2011).
# Columns and labels:
# [1] = biological target: T1, Cytochrome P450 2D6 (Homo sapiens, UniProt P10635); assay: Partition ratio of […] assessed as number of molecules of compound metabolized per molecule of inactivated enzyme after 60 mins by HPLC analysis; format: ADME; details: recombinant enzyme, 1 h
# [2] = biological target: T2, CYP2D6 (Homo sapiens, UniProt P10635); assay: Inhibition of catalytic activity of […] assessed as loss of native heme in hemochrome at 16 uM after <15 mins by HPLC analysis in presence of NADPH; format: ADME
# [3] = biological target: T2, CYP2D6; assay: (§1) Inhibition of catalytic activity of recombinant human CYP2D6 expressed in Escherichia coli co-expressing P450 reductase assessed as hydroxybufuralol activity at 16 uM after <15 mins by HPLC analysis in presence of NADPH; format: ADME; details: probe bufuralol (hydroxybufuralol formation)
# [4] = biological target: T1, Cytochrome P450 2D6; assay: Covalent binding affinity to human CYP2D6 with P450 reductase assessed per nmol of enzyme after 60 mins by protein precipitation and scintillation counting analysis in presence of NADPH; details: 1 h
# [5] = biological target: Cytochrome P450 2C9 (Homo sapiens, UniProt P11712); assay: Drug metabolism assessed as CYP2C9 (unknown origin)-mediated retention time of metabolite by LC-MS/MS analysis in presence of NADPH; format: ADME
# [6] = biological target: T1, Cytochrome P450 2D6; assay: Binding affinity to recombinant human CYP2D6 expressed in Escherichia coli co-expressing P450 reductase by spectral analysis; format: ADME; details: read-out: Ks
# Procedure, shortened: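 Purified recombinant CYP2D6 (from E. coli), 1 μM in 100 mM potassium phosphate pH 7.4, split between two cuvettes at room temperature. Ligand (0.05–16 μM, in water) titrated into the sample cuvette, solvent into the reference. Difference spectra recorded 350–500 nm. ΔA430–395 plotted against concentration. Ks obtained by nonlinear fit to the quadratic tight-binding equation.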
# [7] = biological target: Cytochrome P450 2C19 (Homo sapiens, UniProt P33261); assay: Drug metabolism assessed as CYP2C19 (unknown origin)-mediated retention time of metabolite by LC-MS/MS analysis in presence of NADPH; format: ADME
# [8] = biological target: T2, CYP2D6; assay: Inhibition of catalytic activity of recombinant human CYP2D6 expressed in Escherichia coli co-expressing P450 reductase assessed as loss of ability to bind CO at 16 uM after <15 mins by […] in presence of NADPH; format: ADME
# Procedure, shortened: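 Purified CYP2D6 (1 μM) reconstituted with 2 μM P450 reductase, 30 μM dilauroyl-PC, catalase and SOD in 100 mM KPi pH 7.4, with 16 μM compound and an NADPH-generating system. Incubated up to 25 min. Controls lacked compound or NADPH system. Quenched with detergent buffer. Reduced-CO difference spectrum read 400–500 nm; P450 from A450–A475 (91 mM⁻¹cm⁻¹), expressed relative to time 0.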
# [9] = biological target: T1, Cytochrome P450 2D6; assay: Covalent binding affinity to human CYP2D6 with P450 reductase assessed per nmol of enzyme after 60 mins by protein precipitation and scintillation counting analysis in absence of NADPH; details: 1 h
# [10] = biological target: T2, CYP2D6; assay: Inhibition of catalytic activity of recombinant human CYP2D6 expressed in Escherichia coli co-expressing P450 reductase assessed as loss of native heme in hemochrome at 16 uM after <15 mins by hemochrome assay in presence of NADPH; format: ADME
# Procedure, shortened: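 Purified CYP2D6 (1 μM) with 2 μM reductase, 30 μM dilauroyl-PC, catalase, SOD and 16 μM compound in 100 mM KPi pH 7.4, incubated 0–40 min with an NADPH-generating system. Controls lacked compound or NADPH system. Quenched in detergent buffer, then pyridine (22%) and NaOH (0.01 N, final) added. Dithionite-reduced spectrum 520–620 nm; heme from A557–A575 (32.4 mM⁻¹cm⁻¹), relative to time 0.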
# [11] = biological target: T1, Cytochrome P450 2D6; assay: Inhibition of CYP2D6 (unknown origin); format: ADME
# [12] = biological target: T1, Cytochrome P450 2D6; assay: Drug metabolism assessed as human CYP2D6 with P450 reductase-mediated retention time of metabolite by LC-MS/MS analysis in presence of NADPH; format: ADME
# [13] = biological target: T1, Cytochrome P450 2D6; assay: as §1; format: ADME; details: recombinant enzyme, 0.25 h, 16 µM
# T2 sequence (P10635 whole entry): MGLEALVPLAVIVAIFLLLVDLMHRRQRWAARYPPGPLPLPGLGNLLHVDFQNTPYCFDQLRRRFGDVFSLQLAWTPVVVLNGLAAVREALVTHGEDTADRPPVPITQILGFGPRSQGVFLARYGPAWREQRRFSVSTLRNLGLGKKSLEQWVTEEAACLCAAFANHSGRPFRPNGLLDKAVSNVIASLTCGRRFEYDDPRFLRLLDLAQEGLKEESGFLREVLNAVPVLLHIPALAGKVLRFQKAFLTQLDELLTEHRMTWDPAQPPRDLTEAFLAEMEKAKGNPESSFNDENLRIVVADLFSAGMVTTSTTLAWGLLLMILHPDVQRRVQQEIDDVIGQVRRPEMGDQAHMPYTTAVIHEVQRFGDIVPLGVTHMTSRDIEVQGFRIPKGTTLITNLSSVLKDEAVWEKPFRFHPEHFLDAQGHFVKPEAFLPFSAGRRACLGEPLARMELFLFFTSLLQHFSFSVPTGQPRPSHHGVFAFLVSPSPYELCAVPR
# T1 sequence (P10635 whole entry): as above
# Chain of Cytochrome P450 2C19 (P33261 whole entry): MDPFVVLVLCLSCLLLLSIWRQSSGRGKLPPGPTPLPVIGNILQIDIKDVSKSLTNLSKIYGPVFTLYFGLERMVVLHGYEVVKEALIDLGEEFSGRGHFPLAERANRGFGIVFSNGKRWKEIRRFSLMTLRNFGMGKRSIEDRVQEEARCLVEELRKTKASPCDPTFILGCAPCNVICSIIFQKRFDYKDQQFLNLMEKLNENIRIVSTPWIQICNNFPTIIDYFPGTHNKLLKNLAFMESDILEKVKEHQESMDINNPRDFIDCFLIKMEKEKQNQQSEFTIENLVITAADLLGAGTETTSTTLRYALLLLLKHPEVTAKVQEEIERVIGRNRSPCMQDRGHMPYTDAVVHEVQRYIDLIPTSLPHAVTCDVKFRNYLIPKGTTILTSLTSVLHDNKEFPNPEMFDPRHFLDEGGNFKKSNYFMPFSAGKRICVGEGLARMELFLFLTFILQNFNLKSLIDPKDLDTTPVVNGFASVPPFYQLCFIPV
# Chain of Cytochrome P450 2C9 (P11712 whole entry): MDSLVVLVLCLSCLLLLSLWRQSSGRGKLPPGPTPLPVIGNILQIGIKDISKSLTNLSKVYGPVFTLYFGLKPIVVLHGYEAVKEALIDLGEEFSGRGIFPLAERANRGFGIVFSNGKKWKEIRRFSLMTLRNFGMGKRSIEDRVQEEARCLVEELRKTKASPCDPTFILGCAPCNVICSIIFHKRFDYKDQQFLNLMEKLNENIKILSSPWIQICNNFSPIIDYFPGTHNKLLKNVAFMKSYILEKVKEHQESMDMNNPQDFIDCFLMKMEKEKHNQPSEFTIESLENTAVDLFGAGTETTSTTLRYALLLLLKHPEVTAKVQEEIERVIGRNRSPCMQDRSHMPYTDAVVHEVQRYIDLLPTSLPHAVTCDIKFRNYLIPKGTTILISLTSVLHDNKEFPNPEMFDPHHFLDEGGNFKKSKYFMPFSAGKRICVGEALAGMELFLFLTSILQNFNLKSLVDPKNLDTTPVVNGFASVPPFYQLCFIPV
SMILES,Ratio [1],"inhibition at 0.25 h, 16 µM [2] [%]","inhibition at 0.25 h, 16 µM [3] [%]",PB [4] [nmol],Retention_time [5] [min],Kd [6] [nM],Retention_time [7] [min],"inhibition at 0.25 h, 16 µM [8] [%]",PB [9] [nmol],"inhibition at 0.25 h, 16 µM [10] [%]",Ki [11] [nM],Retention_time [12] [min],inhibition (INH) [13]
CCc1nc(C)c(CN2CCN(c3cc(C(F)(F)F)ccn3)CC2)[nH]1,99,–,–,–,–,–,–,–,–,–,–,–,–
Fc1cnc(N2CCN(Cc3cnc(-c4ccccc4)[nH]3)CC2)nc1,3,25,90,3.15,17,390,17,25,1.95,15,550,17,–
COc1ccc2c(c1)[C@]13CCCC[C@@H]1[C@H](C2)N(C)CC3 [DEXTROMETHORPHAN],–,–,–,–,–,–,–,–,–,–,–,–,Active
